Results: ChEMBL document CHEMBL4825747, “A Retrospective Look at the Impact of Binding Site Environment on the Optimization of TRPA1 Antagonists” (ACS Med Chem Lett, 2021)
Converted amounts (≈) assume the structure as drawn.

Experiments:
[1] = Kinetic solubility of the compound; type: physicochemical; details: for solubility kinetic: read-out: Kinetic_solubility
[2] = Protein binding in rat plasma incubated for 4 hrs; type: ADME, cell-free; details: read-out: PPB (converted)
How it was run: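 Rat plasma protein binding was determined after 4 h compound incubation rather than the standard 24 h, because of compound instability in rat plasma.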

[3] = molecular target: Transient receptor potential cation channel subfamily A member 1 (Rattus norvegicus, UniProt Q6RI86); test: Antagonist activity at rat TRPA1
How it was run: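 In vitro potency read in a CHO cell line-based fluorometric imaging plate reader (FLIPR) Ca2+ assay against the rat TRPA1 channel.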

[4] = Lipophilicity, log D of the compound at pH 7.4; type: physicochemical; details: buffer
[5] = Half life in rat at 1 mg/kg; type: ADME, organism-based; details: in vivo
[6] = Plasma clearance in rat at 1 mg/kg; type: ADME, organism-based
[7] = Permeability across apical to basolateral membrane in MDCK cells; type: ADME, cell-based, Canis lupus familiaris; details: dog, read-out: permeability
[8] = molecular target: Transient receptor potential cation channel subfamily A member 1 (Rattus norvegicus) (UniProt Q6RI86); test: In vivo antagonist activity at TRPA1 in AITC-induced rat pain model assessed as reduction in pain behaviour when administered orally; type: functional, organism-based
[9] = Unbound volume of distribution at steady state in rat at 1 mg/kg; type: ADME, organism-based; details: in vivo
[10] = Unbound clearance in rat at 1 mg/kg; type: ADME, organism-based; details: in vivo
[11] = Volume of distribution at steady state in rat at 1 mg/kg; type: ADME, organism-based; details: in vivo, read-out: Vdss
[12] = molecular target: Transient receptor potential cation channel subfamily A member 1 (Homo sapiens, UniProt O75762); test: Antagonist activity at human TRPA1 expressed in CHO cells measured by calcium based FLIPR assay; type: cell-based
[13] = Ratio of fEC50 for in vivo antagonist activity at TRPA1 in AITC-induced rat pain model assessed as reduction in pain behaviour when administered orally to IC50 for antagonist activity at rat TRPA1; type: organism-based; details: po
How it was run: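 The in vivo value comes from the oral-dose rat AITC paw-injection model at Tmax, scoring flinching and licking against measured exposures across animals. The in vitro comparator is rat TRPA1 antagonism in a CHO cell-based FLIPR Ca2+ assay.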

[14] = Plasma clearance in rat at 0.5 mg/kg; type: ADME, organism-based
[15] = Volume of distribution at steady state in rat at 0.5 mg/kg; type: ADME, organism-based; details: in vivo, read-out: Vdss
[16] = Unbound clearance in rat at 0.5 mg/kg; type: ADME, organism-based; details: in vivo
[17] = Half life in rat at 0.5 mg/kg; type: ADME, organism-based; details: in vivo
[18] = Unbound volume of distribution at steady state in rat at 0.5 mg/kg; type: ADME, organism-based; details: in vivo

Transient receptor potential cation channel subfamily A member 1 (Homo sapiens, UniProt O75762), sequence (O75762 whole entry): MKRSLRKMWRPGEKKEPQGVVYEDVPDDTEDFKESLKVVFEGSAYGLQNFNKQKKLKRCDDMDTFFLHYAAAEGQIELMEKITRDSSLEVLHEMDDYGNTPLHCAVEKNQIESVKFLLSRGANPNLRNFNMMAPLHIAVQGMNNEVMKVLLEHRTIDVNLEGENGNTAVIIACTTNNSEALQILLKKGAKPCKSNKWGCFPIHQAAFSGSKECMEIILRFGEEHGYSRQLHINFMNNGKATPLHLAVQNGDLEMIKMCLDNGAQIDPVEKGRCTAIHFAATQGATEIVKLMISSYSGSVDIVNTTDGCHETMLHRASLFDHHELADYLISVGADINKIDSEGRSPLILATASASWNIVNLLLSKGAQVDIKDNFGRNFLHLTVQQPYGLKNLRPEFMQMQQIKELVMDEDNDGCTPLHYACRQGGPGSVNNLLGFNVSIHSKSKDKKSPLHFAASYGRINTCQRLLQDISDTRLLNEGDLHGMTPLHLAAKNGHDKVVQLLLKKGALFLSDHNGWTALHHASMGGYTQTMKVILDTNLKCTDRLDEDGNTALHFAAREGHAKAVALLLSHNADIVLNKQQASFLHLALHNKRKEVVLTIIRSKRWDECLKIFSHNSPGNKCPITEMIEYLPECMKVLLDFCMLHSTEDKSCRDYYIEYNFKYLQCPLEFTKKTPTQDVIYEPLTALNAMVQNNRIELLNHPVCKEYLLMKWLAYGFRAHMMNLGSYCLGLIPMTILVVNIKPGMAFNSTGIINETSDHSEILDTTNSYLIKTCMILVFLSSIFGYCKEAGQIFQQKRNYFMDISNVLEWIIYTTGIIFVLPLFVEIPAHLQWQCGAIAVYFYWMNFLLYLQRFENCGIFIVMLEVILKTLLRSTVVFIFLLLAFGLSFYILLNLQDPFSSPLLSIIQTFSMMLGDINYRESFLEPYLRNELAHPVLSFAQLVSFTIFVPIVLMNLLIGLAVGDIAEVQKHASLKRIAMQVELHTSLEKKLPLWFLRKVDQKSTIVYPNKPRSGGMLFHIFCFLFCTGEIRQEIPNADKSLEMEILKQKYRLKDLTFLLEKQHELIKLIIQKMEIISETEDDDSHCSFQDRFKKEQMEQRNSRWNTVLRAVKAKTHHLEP
Transient receptor potential cation channel subfamily A member 1 (Rattus norvegicus, UniProt Q6RI86), sequence (Q6RI86 whole entry): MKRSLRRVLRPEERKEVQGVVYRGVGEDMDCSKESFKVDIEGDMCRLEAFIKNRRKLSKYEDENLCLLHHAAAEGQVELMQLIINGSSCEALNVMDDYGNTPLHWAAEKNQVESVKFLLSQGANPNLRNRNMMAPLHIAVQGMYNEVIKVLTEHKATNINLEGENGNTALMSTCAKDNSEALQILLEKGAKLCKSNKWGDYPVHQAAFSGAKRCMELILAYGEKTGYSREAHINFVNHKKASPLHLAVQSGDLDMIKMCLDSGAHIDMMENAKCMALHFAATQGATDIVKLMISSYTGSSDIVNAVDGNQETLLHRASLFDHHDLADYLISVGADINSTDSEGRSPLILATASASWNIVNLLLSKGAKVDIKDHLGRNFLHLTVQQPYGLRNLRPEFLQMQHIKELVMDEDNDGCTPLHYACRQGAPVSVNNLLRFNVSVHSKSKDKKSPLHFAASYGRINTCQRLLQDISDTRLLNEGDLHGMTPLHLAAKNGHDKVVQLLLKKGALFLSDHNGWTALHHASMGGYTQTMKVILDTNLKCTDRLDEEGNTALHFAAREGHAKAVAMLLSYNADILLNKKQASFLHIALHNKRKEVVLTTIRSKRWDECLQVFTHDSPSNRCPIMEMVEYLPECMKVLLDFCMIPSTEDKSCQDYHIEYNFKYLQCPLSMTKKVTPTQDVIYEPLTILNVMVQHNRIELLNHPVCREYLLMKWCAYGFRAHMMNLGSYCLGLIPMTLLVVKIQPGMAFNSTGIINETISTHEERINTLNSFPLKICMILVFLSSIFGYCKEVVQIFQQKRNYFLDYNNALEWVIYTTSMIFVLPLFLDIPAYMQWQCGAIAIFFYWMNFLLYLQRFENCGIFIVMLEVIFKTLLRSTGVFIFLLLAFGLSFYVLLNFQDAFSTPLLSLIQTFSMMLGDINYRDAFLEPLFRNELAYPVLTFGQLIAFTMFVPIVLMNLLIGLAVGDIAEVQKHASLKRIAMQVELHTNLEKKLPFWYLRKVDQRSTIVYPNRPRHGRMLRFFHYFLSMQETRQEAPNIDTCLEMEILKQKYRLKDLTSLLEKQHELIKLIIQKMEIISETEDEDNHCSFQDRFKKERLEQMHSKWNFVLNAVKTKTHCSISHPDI
Transient receptor potential cation channel subfamily A member 1 (Rattus norvegicus), sequence (Q6RI86 whole entry): as above

Cn1cnc2ncn(Cc3nn([C@H]4C[C@H](c5ccc(Cl)cc5)C4)c(=O)o3)c(=O)c21
solubility kinetic [1]: 15 µM (≈ 6.19 µg/mL)
fraction unbound at 4 h [2]: 0.081
IC50 [3]: 14 nM
logD [4]: 2.4
half-life [5]: 2.7 h
clearance [6]: 10 mL/min/kg
Papp A→B [7]: 6.4 ×10⁻⁶ cm/s
fEC50 [8]: 49 nM
fVdss [9]: 28 L/kg
CL free [10]: 123 mL/min/kg
Vd [11]: 2.3 L/kg

C[C@H]1[C@H](F)C[C@@H](C(=O)NCc2cc(-c3cnc(C(F)(F)F)nc3)ncc2F)N1S(=O)(=O)c1ccc(F)cc1
solubility kinetic [1]: < 1 µM
IC50 [12]: 8.4 nM
fraction unbound at 4 h [2]: 0.028
fEC50 [8]: 60 nM
fVdss [9]: 93 L/kg
Ratio [13]: 1.7
CL free [10]: 157 mL/min/kg
Vd [11]: 2.6 L/kg

Cn1cnc2ncn(Cc3nc([C@H]4[C@@H]5CN(c6cccc(Cl)c6)C[C@@H]54)no3)c(=O)c21
Kinetic_solubility [1]: 2 µM
IC50 [12]: 2.9 nM
fraction unbound at 4 h [2]: 0.021
IC50 [3]: 7.9 nM
logD [4]: 2.9
fEC50 [8]: 7.9 nM
fVdss [9]: 110 L/kg
Ratio [13]: 1
CL free [10]: 214 mL/min/kg

Cn1cnc2ncn(Cc3nn(C[C@H](F)c4ccc(Cl)cc4)c(=O)o3)c(=O)c21
IC50 [12]: 20 nM
fraction unbound at 4 h [2]: 0.381
IC50 [3]: 18 nM
logD [4]: 1.2
half-life [5]: 1.5 h
fEC50 [8]: 390 nM
fVdss [9]: 3.4 L/kg
Ratio [13]: 22
CL free [10]: 45 mL/min/kg

C[C@H]1[C@H](F)C[C@@H](C(=O)NCc2cc(-c3cnc(C(F)(F)F)nc3)ncn2)N1S(=O)(=O)c1ccc(F)cc1
clearance [14]: 6.4 mL/min/kg
solubility kinetic [1]: 98 µM (≈ 53.2 µg/mL)
fraction unbound at 4 h [2]: 0.075
IC50 [3]: 390 nM
Vd [15]: 1.1 L/kg
CL free [16]: 85 mL/min/kg
Papp A→B [7]: 16.5 ×10⁻⁶ cm/s
half-life [17]: 2 h
fVdss [18]: 15 L/kg

C[C@H]1[C@H](F)C[C@@H](C(=O)NCc2cc(-c3ccc(C(F)(F)F)nc3)ncn2)N1S(=O)(=O)c1ccc(F)cc1
clearance [14]: 10 mL/min/kg
fraction unbound at 4 h [2]: 0.052
IC50 [3]: 1600 nM
Vd [15]: 2.2 L/kg
CL free [16]: 192 mL/min/kg
half-life [17]: 2.6 h
fVdss [18]: 42 L/kg

Cn1cnc2ncn(Cc3nc([C@@H]4CO[C@@H](c5ccc(Cl)cc5)C4)no3)c(=O)c21
solubility kinetic [1]: 120 µM (≈ 49.5 µg/mL)
fraction unbound at 4 h [2]: 0.192
IC50 [3]: 7.4 nM
logD [4]: 1.8
fEC50 [8]: 53 nM
fVdss [9]: 11 L/kg
CL free [10]: 89 mL/min/kg

C[C@H]1[C@H](F)C[C@@H](C(=O)NCc2cc(-c3cnc(C(F)(F)F)nc3)ncc2C(F)(F)F)N1S(=O)(=O)c1ccc(F)cc1
Kinetic_solubility [1]: 7 µM
IC50 [12]: 1.6 nM
fraction unbound at 4 h [2]: 0.012
IC50 [3]: 10 nM
half-life [5]: 9.8 h
clearance [6]: 7.7 mL/min/kg
Papp A→B [7]: 27.5 ×10⁻⁶ cm/s
fEC50 [8]: 3.7 nM
fVdss [9]: 467 L/kg
Ratio [13]: 0.37
CL free [10]: 642 mL/min/kg
Vd [11]: 5.6 L/kg
